Compound activity as filed in PubChem.
S100A4 inh HTS – inhibitors of S100A4-myosin IIA peptide binding, primary screen, biochemical, fluorescence polarization, TAMRA-MyoIIA peptide; AID 652163, 2013; actives 0.14% (n = 360,000); Protein S100-A4 (Homo sapiens), P26447; inhibition, % at 10.7 µM;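 active = mean inhibition of at least 70% across replicates, with every replicate also reaching that level; inconclusive = mean inhibition reaches 70% but some replicates fall short; inactive = mean inhibition below 70%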
Target sequence (P26447 whole entry, looked up): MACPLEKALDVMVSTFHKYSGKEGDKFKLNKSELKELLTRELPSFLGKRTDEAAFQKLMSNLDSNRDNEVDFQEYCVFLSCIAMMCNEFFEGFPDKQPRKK
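Material: S100A4 monomer (human). Medium: Calcium-containing HEPES buffer, pH 7.2. Probe or stimulus: labelled myosin peptide probe, 5 nM. Compound dosing: one concentration per compound. Timing: polarization read 5 min after assay mix addition, stable 5–60 min. Benchmarks: DMSO as neutral control, TFP as positive control.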
PGC1a acetyl inh – inhibitors of PGC1a acetylation signal, primary screen, cell-based, U2OS, AlphaScreen, inhibitor mode | AlphaScreen anti-acetyl-lysine; with virally co-expressed GCN5 acetyltransferase | inhibition, % at 15.6 µM | actives 0.17% (n = 350,000) | AID 651687, 2012;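 active = every replicate shows inhibition of at least 40%; inconclusive = mean inhibition at least 40% but some replicate below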
SIRT5 inh – SIRT5 desuccinylase inhibitors, primary screen, biochemical, fluorescence imaging, single point, set 5 | NAD-dependent protein deacylase sirtuin-5, mitochondrial (Homo sapiens), Q9NXA8 | Purified SirT5, succinyl-peptide AMC, trypsin-coupled fluorescence | inhibition, % at 15 µM | actives 1.1% (n = 330,000); in the data active = inhibition above about 15%; inconclusive = no clear call, values can overlap the other calls
Target sequence (Q9NXA8 whole entry, looked up): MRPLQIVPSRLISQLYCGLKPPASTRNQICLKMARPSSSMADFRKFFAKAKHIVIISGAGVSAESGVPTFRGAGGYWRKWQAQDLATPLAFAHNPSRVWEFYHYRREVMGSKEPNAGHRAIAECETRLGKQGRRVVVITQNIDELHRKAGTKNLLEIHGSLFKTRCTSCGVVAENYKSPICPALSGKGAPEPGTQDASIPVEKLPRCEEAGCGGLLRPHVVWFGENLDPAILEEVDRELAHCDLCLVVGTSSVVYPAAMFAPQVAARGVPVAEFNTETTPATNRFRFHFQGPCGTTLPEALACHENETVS
Statin myotox sup – suppressors of statin myotoxicity in C2C12 myotubes, primary screen, cell-based, single point, plate reader; actives 0.78% (n = 330,000); rescue of ATP level, % at 7.49 µM; C2C12 myotubes + simvastatin, ATP luminescence, 48 h; scaled: DMSO 0, geranylgeraniol control 100; AID 602340, 2012;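 active = mean ATP rescue above about 67%, or every replicate alone reaching that limit, limit read from the data, passing the limit was not always enough; inconclusive = no clear call, values can overlap the other calls; inactive = mean under the limit and some replicate under it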;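 note: myotubes were challenged with 10 µM simvastatin during compound exposure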
DENV2 CPE rescue – inhibitors of DENV2 cytopathic effect, primary screen, cell-based, plate reader, single concentration | DENV2-infected cells, cytopathic effect rescue | CPE inhibition, % at 9.99 µM | actives 1.7% (n = 350,000) | AID 651640, 2012; in the data active = CPE inhibition above about 20%, passing the limit was not always enough; inconclusive = no clear call, values can overlap the other calls; tested in BHK-21 cells
Large screens that a line does not name were inactive; ! = a repeat was not active. Hits are enriched below; roughly 2.9% of the tested compounds scored in any of these assays.

Cc1cccn2c(=O)c(C=O)c(N3CCCCCC3)nc12	Statin myotox sup 101.3 (no result: S100A4 inh HTS, SIRT5 inh, DENV2 CPE rescue)
CN(C)C(=O)C[C@H]1CC[C@@H]2[C@H](COC[C@@H](O)CN2C(=O)c2ccncc2)O1	SIRT5 inh 16.3
COc1ccc(-c2ccc3c(c2)O[C@H](CN(C)Cc2cccnc2)[C@H](C)CN([C@H](C)CO)S3(=O)=O)cc1	none
COc1ccc2c3c(n(C)c2c1)[C@H](CO)N(C(=O)NC1CCCC1)CC31CCN(C(C)=O)CC1	none (no result: SIRT5 inh, Statin myotox sup)
CCc1cnc(N2[C@H](CO)[C@H](c3ccc(C4=CCCCC4)cc3)[C@@H]2C#N)s1	DENV2 CPE rescue 28.8
COc1ccc([Si](C)(C)[C@H]2[C@H](CCO)O[C@@]3(C(=O)N(Cc4cccc(N5CCCCC5=O)c4)c4ccccc43)[C@@H]2C)cc1	none (no result: Statin myotox sup)
C[C@@H]1CN([C@@H](C)CO)C(=O)Cc2cc(NC(=O)NC3CCCCC3)ccc2O[C@H]1CN(C)Cc1ccc(C(=O)O)cc1	none
CC(=O)c1ccc(OC(C)C(=O)NC2CCCCC2C)cc1 (stereo unspecified)	DENV2 CPE rescue 67
CO[C@H]1CN(C)C(=O)c2cc(NC(=O)C3CCOCC3)ccc2OC[C@H](C)N(C(C)=O)C[C@H]1C	none (no result: S100A4 inh HTS, SIRT5 inh, DENV2 CPE rescue)
COCC(=O)N1[C@@H](CO)[C@H](c2ccc(-c3cccc(OC)c3)cc2)C12CN(C(C)=O)C2	DENV2 CPE rescue 30.9 (no result: Statin myotox sup)
CNC[C@@H]1OCCCC[C@H](C)Oc2ccc(NS(C)(=O)=O)cc2C(=O)N([C@@H](C)CO)C[C@@H]1C	S100A4 inh HTS 88.7, DENV2 CPE rescue 131.5
C=CCOC(=O)C1=C[C@H](c2ccc(C(F)(F)F)cc2)[C@@H](CCCO)[C@H](OCC)O1	none
COCC(=O)N1CCCCN2[C@@H](CO)[C@H](c3ccc(-c4ccc(C)cc4)cc3)[C@@H]2C1	DENV2 CPE rescue 46.7
C[C@H](CO)N1C[C@H](C)[C@@H](CN(C)Cc2ccc(F)cc2)Oc2cc(Br)ccc2S1(=O)=O	none
CCC(Sc1nc2ccncc2[nH]1)C(=O)Nc1ccc(C)c(Cl)c1 (stereo unspecified)	S100A4 inh HTS 78.6
C[C@@H]1CN([C@@H](C)CO)S(=O)(=O)c2ccc(C#CC3CCCC3)cc2O[C@@H]1CN(C)Cc1cccnc1	none
O=C1C(Cl)=C(N2CCCCCC2)C(=O)N1c1ccc(Cl)cc1	DENV2 CPE rescue 75.9
CCN1C(=O)[C@H]2[C@@H](c3ccc(OC)cc3)N3C(=O)CN(CCOC)C(=O)[C@@]3(C)[C@H]2C1=O	DENV2 CPE rescue 98 (no result: PGC1a acetyl inh)
C[C@H](CO)N1C[C@H](C)[C@H](CN(C)C)Oc2ncc(-c3ccccc3F)cc2C1=O	SIRT5 inh 17
O=C(C1=C(O)C(=O)N(CCCN2CCOCC2)C1c1ccccn1)c1cc2ccccc2o1 (stereo unspecified)	Statin myotox sup 72.8 (no result: S100A4 inh HTS, SIRT5 inh, DENV2 CPE rescue)
COc1ccc(NC(=O)Nc2ccc3c(c2)C(=O)N([C@H](C)CO)C[C@H](C)[C@@H](CN(C)S(=O)(=O)c2cn(C)cn2)OCCCC[C@H](C)O3)cc1	DENV2 CPE rescue inconclusive (no result: S100A4 inh HTS, SIRT5 inh, Statin myotox sup)
CNC(=O)C[C@@H]1CC[C@@H]2[C@H](COC[C@H](O)CN2C(=O)c2ccccn2)O1	DENV2 CPE rescue 69.3
CN1C(=O)c2cc(NC(=O)c3ccc(F)c(F)c3)ccc2OC[C@H]2O[C@@H](CC(=O)N3CCCCC3)CC[C@@H]21	none
CO[C@@H]1CN(C)C(=O)c2cc(NC(=O)Cc3ccccc3)ccc2OC[C@@H](C)N(C(C)=O)C[C@@H]1C	none
CCCN1CCN(C(=O)Nc2ccc(C(=O)OCC)cc2)CC1	Statin myotox sup 109 (no result: S100A4 inh HTS, SIRT5 inh, DENV2 CPE rescue)
Cc1cc(C(=O)Nc2cccc3c2O[C@H](CN(C)Cc2ccncc2)[C@H](C)CN([C@H](C)CO)C3=O)n(C)n1	none
CCCCCCn1c(N(CC)CC)nc2c1c(=O)[nH]c(=O)n2C	none (no result: S100A4 inh HTS, PGC1a acetyl inh, SIRT5 inh, DENV2 CPE rescue)
COc1ccc(S(=O)(=O)N(C)C[C@H]2OCc3cnnn3CCCC(=O)N([C@@H](C)CO)C[C@H]2C)cc1	DENV2 CPE rescue 63.9!
Cn1cnc(S(=O)(=O)N2C[C@@H](O)COC[C@@H]3O[C@@H](CC(=O)NC4CCCC4)CC[C@H]32)c1	DENV2 CPE rescue 114.3
COC(=O)C(=O)C1CCc2c(Cl)cc(OC)c(OC)c2C1=O (stereo unspecified)	DENV2 CPE rescue 64.7 (no result: PGC1a acetyl inh, Statin myotox sup)
Cc1ccccc1CC1(CO)CCCN(C(=O)CCC(F)(F)F)C1 (stereo unspecified)	none (no result: PGC1a acetyl inh)
N#Cc1ccc(C(=O)Nc2cc(C3CC3)nn2-c2ccccc2)cc1	DENV2 CPE rescue 22.1
COc1ccc(S(=O)(=O)N(C)C)cc1NC(=O)[C@H](Cc1ccccc1)N1C(=O)c2ccccc2C1=O	none (no result: S100A4 inh HTS, PGC1a acetyl inh, SIRT5 inh, DENV2 CPE rescue)
C[C@H](CO)N1C[C@H](C)[C@H](CN(C)Cc2ccccc2)Oc2c(NS(=O)(=O)c3ccc(F)cc3)cccc2C1=O	DENV2 CPE rescue 104
Cc1cn(CC(=O)NCCCn2ccnc2)c(=O)[nH]c1=O	SIRT5 inh 15.3
Cc1noc(C)c1NC(=O)N(C)C[C@H]1Oc2c(NS(=O)(=O)c3ccccc3)cccc2C(=O)N([C@@H](C)CO)C[C@H]1C	DENV2 CPE rescue 27.8
CN(C)C(=O)C[C@H]1C=C[C@H](NC(=O)c2ccc(F)cc2)[C@@H](CO)O1	none
O=c1ccc(-c2ccccc2)n[nH]1	SIRT5 inh 21.2 (no result: DENV2 CPE rescue)
C[C@@H]1CN([C@@H](C)CO)S(=O)(=O)c2ccc(-c3cccc(C(=O)N(C)C)c3)cc2O[C@@H]1CN(C)Cc1ccc2c(c1)OCO2	none
CC(C)CNS(=O)(=O)c1ccc(CCC(=O)NCc2cccnc2)cc1	none (no result: S100A4 inh HTS, SIRT5 inh, DENV2 CPE rescue)
C[C@H](CO)N1C[C@H](C)[C@@H](CN(C)C(=O)Nc2cccc3ccccc23)Oc2ccc(NS(=O)(=O)c3ccc(F)cc3)cc2CC1=O	none
COCC(=O)N1C[C@H](C)[C@H](OC)CN(C)C(=O)c2ccc(NC(=O)c3ccc(OC)cc3)cc2OC[C@H]1C	none
C[C@H]1CN([C@@H](C)CO)C(=O)Cc2cc(NC(=O)Nc3ccc(F)cc3)ccc2O[C@@H]1CN(C)C(=O)Nc1ccc(F)cc1	none
